Assay results as given in ChEMBL document CHEMBL4004856, “Synthesis of new heterocyclic compounds based on pyrazolopyridine scaffold and evaluation of their neuroprotective potential in MPP+-induced neurodegeneration” (Eur J Med Chem, 2017).
Calls of active or inactive are those of the source. No cut-off for these calls is given here.

Legend:
SH-SY5Y [1] = assay: Cytotoxicity against human SH-SY5Y cells assessed as reduction in cell viability up to 20 uM up to 24 hrs by MTT assay; format: cell-based
How it was run: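 SH-SY5Y cells in DMEM with 10% FBS and penicillin/streptomycin at 37°C, 5% CO2, seeded 2x10³ cells/well and left to adhere 24 h. Compounds (5, 10, 20 μM, in DMSO) were added for 3, 6 and 24 h. MTT was then added (0.5 mg/ml final) for 3 h, and formazan was dissolved in DMSO and read at 570/630 nm. Values are relative to vehicle control.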

SH-SY5Y [2] = assay: Neuroprotective activity against MPP+-induced toxicity in human SH-SY5Y cells assessed as increase in cell viability preincubated for 1 hr followed by MPP+ addition measured up to 24 hrs by MTT assay; format: functional, cell-based
How it was run: (§1)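 SH-SY5Y cells seeded 2x10³/well and left to adhere 24 h. Compounds (5–20 μM, DMSO) were added 1 h before 2 mM MPP⁺ for 24 h at 37°C, 5% CO2. Viability was read by MTT (0.5 mg/ml final, 3 h), DMSO solubilisation and absorbance at 570/630 nm, expressed as % of vehicle control. Mean ± SD, n = 5.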

SH-SY5Y [3] = assay: Neuroprotective activity against MPP+-induced toxicity in human SH-SY5Y cells assessed as increase in cell viability at 10 to 20 uM preincubated for 1 hr followed by MPP+ addition measured up to 24 hrs by MTT assay relative to control; format: functional; how it was run: as §1
SH-SY5Y [4] = assay: Neuroprotective activity against MPP+-induced toxicity in human SH-SY5Y cells assessed as increase in cell viability at 5 uM preincubated for 1 hr followed by MPP+ addition measured up to 24 hrs by MTT assay relative to control; format: functional; how it was run: as §1
SH-SY5Y [5] = assay: Neuroprotective activity against MPP+-induced toxicity in human SH-SY5Y cells assessed as ratio of Bax to beta-actin protein expression level at 5 uM preincubated for 1 hr followed by MPP+ addition measured up to 12 hrs by Western blot method (reference value: 1.26); format: functional
How it was run: (§2)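 SH-SY5Y cells seeded 5x10⁵/well and left to adhere 24 h. Compounds (1 or 5 μM) were added 1 h before 2 mM MPP⁺ for 12 h. Lysates in RIPA-type buffer; 10 μg protein run on 10% SDS gels and blotted to PVDF. Blots were probed with rabbit anti-bax, Bcl-2, Bcl-xl or caspase-3 (cleaved p17/p19) antibodies and detected by chemiluminescence. Densitometry was normalised to β-actin. Mean ± SD, n = 3.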

SH-SY5Y [6] = assay: Neuroprotective activity against MPP+-induced toxicity in human SH-SY5Y cells assessed as ratio of Bax to beta-actin protein expression level at 1 uM preincubated for 1 hr followed by MPP+ addition measured up to 12 hrs by Western blot method (reference value: 1.26); format: functional; how it was run: as §2
SH-SY5Y [7] = assay: Neuroprotective activity against MPP+-induced toxicity in human SH-SY5Y cells assessed as decrease in Bax protein expression level preincubated for 1 hr followed by MPP+ addition measured up to 12 hrs by Western blot method; format: functional, cell-based; how it was run: as §2
SH-SY5Y [8] = assay: Neuroprotective activity against MPP+-induced toxicity in human SH-SY5Y cells assessed as ratio of Bcl2 to beta-actin protein expression level at 5 uM preincubated for 1 hr followed by MPP+ addition measured up to 12 hrs by Western blot method (reference value: 2.84 +/- 0.02); format: functional; how it was run: as §2
SH-SY5Y [9] = assay: Neuroprotective activity against MPP+-induced toxicity in human SH-SY5Y cells assessed as decrease in caspase-3 activation at 1 uM preincubated for 1 hr followed by MPP+ addition measured up to 12 hrs by Western blot method; format: functional, cell-based; how it was run: as §2
SH-SY5Y [10] = assay: Neuroprotective activity against MPP+-induced toxicity in human SH-SY5Y cells assessed as decrease in caspase-3 activation at 5 uM preincubated for 1 hr followed by MPP+ addition measured up to 12 hrs by Western blot method; format: functional, cell-based; how it was run: as §2
SH-SY5Y [11] = assay: Neuroprotective activity against MPP+-induced toxicity in human SH-SY5Y cells assessed as increase in Bcl-xl protein level at 1 uM preincubated for 1 hr followed by MPP+ addition measured up to 12 hrs by Western blot method; format: functional, cell-based; how it was run: as §2
SH-SY5Y [12] = assay: Neuroprotective activity against MPP+-induced toxicity in human SH-SY5Y cells assessed as increase in Bcl2 protein expression level preincubated for 1 hr followed by MPP+ addition measured up to 12 hrs by Western blot method
SH-SY5Y [13] = assay: Neuroprotective activity against MPP+-induced toxicity in human SH-SY5Y cells assessed as increase in Bcl2 protein expression level at 1 uM preincubated for 1 hr followed by MPP+ addition measured up to 12 hrs by Western blot method
SH-SY5Y [14] = assay: Neuroprotective activity against MPP+-induced toxicity in human SH-SY5Y cells assessed as increase in Bcl-xl protein level by measuring ratio of Bcl-xl to beta actin level at 5 uM preincubated for 1 hr followed by MPP+ addition measured up to 12 hrs by Western blot method (reference value: 0.27 +/- 0.001); format: functional; how it was run: as §2
SH-SY5Y [15] = assay: Neuroprotective activity against MPP+-induced toxicity in human SH-SY5Y cells assessed as increase in cell viability at 5 to 10 uM preincubated for 1 hr followed by MPP+ addition measured up to 24 hrs by MTT assay relative to control; format: functional; how it was run: as §1
SH-SY5Y [16] = assay: Neuroprotective activity against MPP+-induced toxicity in human SH-SY5Y cells assessed as increase in cell viability at 20 uM preincubated for 1 hr followed by MPP+ addition measured up to 24 hrs by MTT assay relative to control; format: functional; how it was run: as §1

## Cc1nc2c(c(C)nn2-c2ccccc2)c(C)c1-c1ccc(C=O)cc1
SH-SY5Y [1]
  Activity: Non-Toxic
SH-SY5Y [2]
  Activity: Dose-dependent effect
SH-SY5Y [3]
  Activity: 10 - 20%
SH-SY5Y [4]
  Activity: 20 - 30%
SH-SY5Y [5]
  Ratio: 0.49 - 1.03
SH-SY5Y [6]
  Ratio: 0.86
SH-SY5Y [7]
  Activity: Dose-dependent effect
SH-SY5Y [8]
  Ratio: 2.63
SH-SY5Y [9]
  Activity: Active
SH-SY5Y [10]
  Activity: Active
SH-SY5Y [11]
  Activity: Active
SH-SY5Y [12]
  Activity: Dose-dependent effect
SH-SY5Y [13]
  Activity: inactive

## Cc1nc2c(c(C)nn2-c2ccccc2)c(C)c1-c1ccc(N(C)C)cc1
SH-SY5Y [1]
  Activity: Non-Toxic
SH-SY5Y [2]
  Activity: Dose-dependent effect
SH-SY5Y [3]
  Activity: 10 - 20%
SH-SY5Y [4]
  Activity: 20 - 30%

## Cc1ccc(-c2c(C)nc3c(c(C)nn3-c3ccccc3)c2C)cc1
SH-SY5Y [1]
  Activity: Non-Toxic
SH-SY5Y [2]
  Activity: Dose-dependent effect
SH-SY5Y [3]
  Activity: 10 - 20%
SH-SY5Y [4]
  Activity: 20 - 30%
SH-SY5Y [5]
  Ratio: 0.49 - 1.03
SH-SY5Y [6]
  Ratio: 1.11
SH-SY5Y [7]
  Activity: Dose-dependent effect
SH-SY5Y [8]
  Ratio: 3.62
SH-SY5Y [9]
  Activity: Active
SH-SY5Y [10]
  Activity: Active
SH-SY5Y [11]
  Activity: Active
SH-SY5Y [12]
  Activity: Dose-dependent effect
SH-SY5Y [13]
  Activity: inactive

## Cc1cccc(-c2c(C)nc3c(c(C)nn3-c3ccccc3)c2C)c1
SH-SY5Y [1]
  Activity: Non-Toxic
SH-SY5Y [2]
  Activity: Dose-dependent effect
SH-SY5Y [3]
  Activity: 10 - 20%
SH-SY5Y [4]
  Activity: 20 - 30%

## CCOC(=O)c1ccc(-c2c(C)nc3c(c(C)nn3-c3ccccc3)c2C)cc1
SH-SY5Y [1]
  Activity: Non-Toxic
SH-SY5Y [2]
  Activity: Dose-dependent effect
SH-SY5Y [3]
  Activity: 10 - 20%
SH-SY5Y [4]
  Activity: 20 - 30%

## Cc1nc2c(c(C)nn2-c2ccccc2)c(C)c1-c1ccc(C(F)(F)F)cc1
SH-SY5Y [1]
  Activity: Non-Toxic
SH-SY5Y [2]
  Activity: Dose-dependent effect
SH-SY5Y [3]
  Activity: 10 - 20%
SH-SY5Y [4]
  Activity: 20 - 30%
SH-SY5Y [5]
  Ratio: 0.49 - 1.03
SH-SY5Y [6]
  Ratio: 0.85
SH-SY5Y [7]
  Activity: Dose-dependent effect
SH-SY5Y [8]
  Ratio: 0.85
SH-SY5Y [9]
  Activity: Active
SH-SY5Y [10]
  Activity: inactive
SH-SY5Y [11]
  Activity: Active
SH-SY5Y [14]
  Ratio: 0.28
SH-SY5Y [12]
  Activity: Dose-dependent effect
SH-SY5Y [13]
  Activity: inactive

## Cc1nc2c(c(C)nn2-c2ccccc2)c(C)c1Br
SH-SY5Y [1]
  Activity: Non-Toxic
SH-SY5Y [2]
  Activity: Dose-dependent effect
SH-SY5Y [3]
  Activity: 10 - 20%
SH-SY5Y [4]
  Activity: 20 - 30%

## Cc1nc2c(c(C)nn2-c2ccccc2)c(C)c1-c1ccc([N+](=O)[O-])cc1
SH-SY5Y [1]
  Activity: Non-Toxic
SH-SY5Y [2]
  Activity: Dose-dependent effect
SH-SY5Y [3]
  Activity: 10 - 20%
SH-SY5Y [4]
  Activity: 20 - 30%
SH-SY5Y [5]
  Ratio: 0.49 - 1.03
SH-SY5Y [6]
  Ratio: 0.75
SH-SY5Y [7]
  Activity: Dose-dependent effect
SH-SY5Y [8]
  Ratio: 3.22
SH-SY5Y [9]
  Activity: Active
SH-SY5Y [10]
  Activity: inactive
SH-SY5Y [11]
  Activity: Active
SH-SY5Y [12]
  Activity: Dose-dependent effect
SH-SY5Y [13]
  Activity: inactive

## Cc1nc2c(c(C)nn2-c2ccccc2)c(C)c1-c1ccccc1
SH-SY5Y [1]
  Activity: Non-Toxic
SH-SY5Y [2]
  Activity: Dose-dependent effect
SH-SY5Y [3]
  Activity: 10 - 20%
SH-SY5Y [4]
  Activity: 20 - 30%

## Cc1ccccc1-c1c(C)nc2c(c(C)nn2-c2ccccc2)c1C
SH-SY5Y [1]
  Activity: Non-Toxic
SH-SY5Y [2]
  Activity: Dose-dependent effect
SH-SY5Y [3]
  Activity: 10 - 20%
SH-SY5Y [4]
  Activity: 20 - 30%

## Cc1nc2c(c(C)nn2-c2ccccc2)c(C)c1-c1cccs1
SH-SY5Y [1]
  Activity: Non-Toxic
SH-SY5Y [2]
  Activity: Dose-dependent effect
SH-SY5Y [3]
  Activity: 10 - 20%
SH-SY5Y [4]
  Activity: 20 - 30%
SH-SY5Y [5]
  Ratio: 0.49 - 1.03
SH-SY5Y [6]
  Ratio: 0.76
SH-SY5Y [7]
  Activity: Dose-dependent effect
SH-SY5Y [8]
  Ratio: 4.33
SH-SY5Y [9]
  Activity: Active
SH-SY5Y [11]
  Activity: Active
SH-SY5Y [12]
  Activity: Dose-dependent effect
SH-SY5Y [13]
  Activity: inactive

## COc1ccc(-c2c(C)nc3c(c(C)nn3-c3ccccc3)c2C)cc1
SH-SY5Y [1]
  Activity: Non-Toxic
SH-SY5Y [2]
  Activity: Dose-dependent effect
SH-SY5Y [3]
  Activity: 10 - 20%
SH-SY5Y [4]
  Activity: 20 - 30%

## Cc1nc2c(c(C)nn2-c2ccccc2)c(C)c1-c1ccc(F)nc1
SH-SY5Y [1]
  Activity: Non-Toxic
SH-SY5Y [2]
  Activity: Dose-dependent effect
SH-SY5Y [15]
  Activity: 20 - 30%
SH-SY5Y [16]
  Activity: 10 - 20%

## Cc1nc2c(c(C)nn2-c2ccccc2)c(C)c1-c1ccc(Cl)cc1
SH-SY5Y [1]
  Activity: Non-Toxic
SH-SY5Y [2]
  Activity: Dose-dependent effect
SH-SY5Y [15]
  Activity: 20 - 30%
SH-SY5Y [16]
  Activity: 10 - 20%
SH-SY5Y [5]
  Ratio: 0.49 - 1.03
SH-SY5Y [6]
  Ratio: 0.78
SH-SY5Y [7]
  Activity: Dose-dependent effect
SH-SY5Y [8]
  Ratio: 0.39
SH-SY5Y [9]
  Activity: Active
SH-SY5Y [11]
  Activity: Active
SH-SY5Y [12]
  Activity: Dose-dependent effect
SH-SY5Y [13]
  Activity: inactive

## Cc1nc2c(c(C)nn2-c2ccccc2)c(C)c1-c1cccc(C#N)c1
SH-SY5Y [1]
  Activity: Non-Toxic
SH-SY5Y [2]
  Activity: Dose-dependent effect
SH-SY5Y [3]
  Activity: 10 - 20%
SH-SY5Y [4]
  Activity: 20 - 30%
